The text below walks through data of ChEMBL document CHEMBL1141789, “Minutosides A and B, antifungal sulfated steroid xylosides from the patagonian starfish Anasterias minuta” (2005).

Assay [1] concerns Aspergillus flavus. The assay can be described thus: Antifungal activity against Aspergillus flavus at 20 to 60 ug/spot after 2 to 3 days. It counts as functional. The procedure, abridged: (§1)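 TLC bioautography: geometric dilutions made from freshly prepared stocks (1-10 mg mL^-1) in a suitable solvent, 10 µL spotted per TLC plate. Plates then sprayed with C. cucumerinum (DSM 62122) or A. flavus (BAFC 589) suspended in nutritive medium, incubated 2-3 days in a moist glass box. Read-out: diameter (mm) of clear inhibition zones against dark gray background; benomyl reference.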

In assay [2] the test system is Cladosporium cucumerinum. The assay can be described thus: Antifungal activity against Cladosporium cucumerinum at 10 to 60 ug/spot after 2 to 3 days. The class given is functional. The procedure, abridged:
as §1

For assay [3], the system named is Aspergillus flavus. The assay can be described thus: Antifungal activity against Aspergillus flavus at 5 to 10 ug/spot after 2 to 3 days. It counts as functional. The procedure, abridged:
as §1

The test system of assay [4] is Cladosporium cucumerinum. The assay can be described thus: Antifungal activity against Cladosporium cucumerinum at 10 ug/spot after 2 to 3 days. It counts as functional, organism-based. The gist of the method: as §1
For assay [5], the system named is Cladosporium cucumerinum. The assay can be described thus: Antifungal activity against Cladosporium cucumerinum at 20 to 60 ug/spot after 2 to 3 days. The class given is functional. The gist of the method:
as §1

Assay [6] deals with Cladosporium cucumerinum. The assay can be described thus: Antifungal activity against Cladosporium cucumerinum at 5 ug/spot after 2 to 3 days. The class given is functional. The gist of the method: (§2)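 TLC bioautography. Geometric dilutions were made from freshly prepared stock solutions (1-10 mg mL^-1) in a suitable solvent and spotted onto TLC plates. The read-out was the diameter (mm) of clear inhibition zones against a dark grey background.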

In assay [7] the test system is Aspergillus flavus. The assay can be described thus: Antifungal activity against Aspergillus flavus at 5 ug/spot after 2 to 3 days. It counts as functional. The procedure, abridged: as §2

Calls of active or inactive are those of the source. The rule behind the calls is not given here.

In the case of `CC(C)[C@H](CC[C@@H](C)[C@H]1C[C@@H](O)[C@@H]2[C@]1(C)CC[C@@H]1[C@@]3(C)CC[C@H](O)C[C@@H]3[C@@H](O)C[C@]12O)O[C@@H]1OC[C@@H](O)[C@H](O)[C@H]1O`, the result in the assay on Aspergillus flavus [1], with Cladosporium cucumerinum [2], in the assay on Aspergillus flavus [3], in the assay with Cladosporium cucumerinum [4] and in the assay with Cladosporium cucumerinum [5] was inactive.
Consider `CCCCNC(=O)n1c(NC(=O)OC)nc2ccccc21` [BENOMYL], for which the “inhibition zone (IZ)” value was 15 mm in the assay with Cladosporium cucumerinum [6] and 14 mm in the assay on Aspergillus flavus [7].
In the case of `CC(C)[C@H](/C=C/[C@@H](C)[C@H]1C[C@@H](O)[C@@H]2[C@]1(C)CC[C@@H]1[C@@]3(C)CC[C@H](OS(=O)(=O)[O-])C[C@@H]3[C@@H](O)C[C@]12O)O[C@@H]1OC[C@@H](O)[C@H](O)[C@H]1O.[Na+]` [MINUTOSIDE A], the “inhibition zone (IZ)” value is on record as 5 mm with Aspergillus flavus [1], 7 mm with Cladosporium cucumerinum [2] and 5 mm with Aspergillus flavus [3].
Consider `CC(C)[C@H](CC[C@@H](C)[C@H]1C[C@@H](O)[C@@H]2[C@]1(C)CC[C@@H]1[C@@]3(C)CC[C@H](OS(=O)(=O)O)C[C@@H]3[C@@H](O)C[C@]12O)O[C@@H]1OC[C@@H](O)[C@H](O)[C@H]1O` [PYCNOPODIOSIDE B], for which the “inhibition zone (IZ)” value is 5 mm in the assay with Aspergillus flavus [1], 7 mm with Cladosporium cucumerinum [2] and 5 mm with Aspergillus flavus [3].
`C[C@H](/C=C/[C@@H](C)[C@H]1C[C@@H](O)[C@@H]2[C@]1(C)CC[C@@H]1[C@@]3(C)CC[C@H](O[C@@H]4OC[C@@H](O)[C@H](O)[C@H]4O)C[C@@H]3[C@@H](O)C[C@]12O)[C@H](C)C(=O)NCCS(=O)(=O)[O-].[Na+]` [MINUTOSIDE B]: the entries for the “inhibition zone (IZ)” value with Aspergillus flavus [1] and in the assay with Cladosporium cucumerinum [5] were 5 mm and 3 mm, respectively. Also, the result in the assay with Aspergillus flavus [3] and with Cladosporium cucumerinum [4] was inactive.
For the compound `CC(C)[C@H](/C=C/[C@@H](C)[C@H]1C[C@@H](O)[C@@H]2[C@]1(C)CC[C@@H]1[C@@]3(C)CC[C@H](O)C[C@@H]3[C@@H](O)C[C@]12O)O[C@@H]1OC[C@@H](O)[C@H](O)[C@H]1O`, the result in the assay on Aspergillus flavus [1], with Cladosporium cucumerinum [2], in the assay on Aspergillus flavus [3], with Cladosporium cucumerinum [4] and in the assay with Cladosporium cucumerinum [5] was inactive.
